PLCb3 inh: inhibitors of human phospholipase C beta3. 370,000 compounds, 0.18% hits. Purified PLC-beta3, fluorogenic substrate, fluorescence. Q01970. AID 720704. inhibition, % at 12.2 µM
PLC-gamma1 inh: blocks human PLC-gamma1 enzyme activity | 370,000 compounds, 0.84% hits | P19174 | AID 720700 | inhibition, % at 12.2 µM | purified PLC-gamma1, fluorogenic substrate, fluorescence; in the data active means inhibition above about 9.5%
Target sequence (P19174 whole entry, looked up): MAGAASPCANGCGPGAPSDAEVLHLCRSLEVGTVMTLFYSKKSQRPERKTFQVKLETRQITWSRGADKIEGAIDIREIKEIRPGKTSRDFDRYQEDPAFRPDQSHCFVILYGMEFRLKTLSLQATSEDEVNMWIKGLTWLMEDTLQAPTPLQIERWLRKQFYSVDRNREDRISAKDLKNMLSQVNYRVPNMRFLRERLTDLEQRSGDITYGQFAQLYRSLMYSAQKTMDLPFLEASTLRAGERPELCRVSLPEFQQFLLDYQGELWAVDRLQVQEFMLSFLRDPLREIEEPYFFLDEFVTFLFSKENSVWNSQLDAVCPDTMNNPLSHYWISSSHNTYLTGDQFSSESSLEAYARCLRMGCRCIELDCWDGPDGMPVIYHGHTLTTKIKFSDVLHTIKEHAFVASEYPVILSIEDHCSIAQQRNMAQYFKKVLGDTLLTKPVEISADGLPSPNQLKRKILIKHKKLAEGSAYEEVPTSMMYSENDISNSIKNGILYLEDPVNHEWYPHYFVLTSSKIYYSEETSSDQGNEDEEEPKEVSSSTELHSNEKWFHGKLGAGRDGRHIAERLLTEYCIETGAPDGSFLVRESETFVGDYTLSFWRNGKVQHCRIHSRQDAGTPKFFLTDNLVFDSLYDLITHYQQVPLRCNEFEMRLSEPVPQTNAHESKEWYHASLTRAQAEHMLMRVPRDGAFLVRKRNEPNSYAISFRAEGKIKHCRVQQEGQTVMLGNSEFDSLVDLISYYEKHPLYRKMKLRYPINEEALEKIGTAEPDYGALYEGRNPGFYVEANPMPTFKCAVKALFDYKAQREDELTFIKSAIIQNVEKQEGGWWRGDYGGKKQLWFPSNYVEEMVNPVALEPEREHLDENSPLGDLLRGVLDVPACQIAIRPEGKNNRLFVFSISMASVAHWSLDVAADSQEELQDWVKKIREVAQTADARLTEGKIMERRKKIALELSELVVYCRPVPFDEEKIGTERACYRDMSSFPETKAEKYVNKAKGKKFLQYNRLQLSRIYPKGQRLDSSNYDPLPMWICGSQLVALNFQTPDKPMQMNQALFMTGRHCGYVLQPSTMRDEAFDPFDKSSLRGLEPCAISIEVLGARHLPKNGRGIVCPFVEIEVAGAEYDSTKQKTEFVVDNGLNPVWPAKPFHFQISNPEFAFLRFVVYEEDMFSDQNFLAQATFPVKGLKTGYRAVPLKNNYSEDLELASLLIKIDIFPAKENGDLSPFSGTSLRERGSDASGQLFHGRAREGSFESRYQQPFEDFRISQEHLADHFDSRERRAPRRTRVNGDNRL
Arrestin-AP2 inh: blocks beta-arrestin peptide binding to AP2 adaptin | 340,000 compounds, 0.31% hits | inhibition, % at 10 µM | FITC-arrestin peptide / GST-AP2 beads, flow cytometry; AP2 beta2 appendage carries R879A mutation;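 active means inhibition above a set limit, near 3 SD of compounds lacking own fluorescence, cut at about 54% in these data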
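system = GST-tagged AP2 beta2-adaptin appendage (R879A) on 4 µm glutathione beads | reagent = FITC-labelled arrestin peptide probe, 50 nM final | schedule = compound with beads 12 min RT, then probe 1 h RT | signal = HyperCyt-sampled flow cytometry, FL1 channel, ex 488/em 535 nm | read-out = percent response from loss of bead-bound FITC fluorescence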
NTR1 agonist: NTR1 (human) agonism. NTR1-U2OS beta-arrestin-GFP spot imaging, agonist mode. activation, % at 20 µM. 330,000 compounds, 0.17% hits. P30989;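 active means activation at or above 40% of the spot to cytoplasm intensity ratio, with at least 20 cells analyzed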
PLCg1 ctr: inhibits human PLC-gamma1 in PLC-beta3 counter-screen; shares compounds with PLC-gamma1 inh; purified PLC-gamma1, fluorogenic substrate, fluorescence; inhibition, % at 12.3 µM; 3,300 compounds, 3.1% hits; in the data active means inhibition above about 9.5%
PLCbeta3 conf: confirmation of human PLC-beta3 inhibitors | shares compounds with PLC-gamma1 inh | purified PLC-beta3, fluorogenic substrate fluorescence | inhibition, % at 12.3 µM | 3,300 compounds, 1% hits | AID 743261
Hits are given with their value; n = inactive; x = no result given. An excerpt weighted towards active compounds, which were near 1.3% of everything screened. Unless noted, no stated cut-off is given here; in the data, active means inhibition above about 11%; inactive means the rest.

SMILES | PLCb3 inh | PLC-gamma1 inh | Arrestin-AP2 inh | NTR1 agonist | PLCg1 ctr | PLCbeta3 conf
O=C(NC1CCC1)C1CCC(=O)N(Cc2cccc(F)c2)C1 (stereo not drawn) | n | 10 | n | n | n | n
CCOc1ccc(Br)cc1S(=O)(=O)Nc1ccc(N2CCOCC2)cc1 | n | n | n | n | x | x
CCCCNC(=O)C[C@H]1C[C@@]2(C(=O)OC)C(=C[C@H](C(C)(C)C)O[C@@H]2C)N(Cc2ccc(Cl)cc2Cl)C1=O | n | n | x | x | x | x
CCc1cc2c(SCC(=O)Nc3ccc(Cl)cn3)ncnc2s1 | n | n | n | x | x | x
Cc1ccc(OCCn2ccnc2)c([N+](=O)[O-])c1 | n | 13 | n | n | n | n
CC(C)CCNC(=O)C(c1ccncc1)N(CC1CCCO1)C(=O)Cn1nnc(-c2ccc(F)cc2)n1 (stereo not drawn) | n | n | n | n | x | x
CN1CC(=O)N(CC(=O)Nc2ccc(N(C)C)cc2)c2ccccc2C1=O | n | 13 | n | n | n | n
O=C(c1ccc2snnc2c1)N1CCN(c2ccccc2)CC1 | n | n | n | n | x | x
COc1ccc(CN(C)Cc2ccccc2)c(OC)c1OC | n | 11 | n | n | n | n
CC(C)C[C@H](NC(=O)c1nc[nH]c1C(=O)N1CCN(C(=O)OC(C)(C)C)CC1)C(=O)OCc1ccccc1 | n | 10 | n | n | n | n
COc1ccc(CCNC(=O)c2c[nH]c3ccccc3c2=O)cc1OC | n | n | n | n | x | x
CN(C)C(=O)Cn1c(SCC(=O)N2CCCc3ccccc32)nc2ccccc21 | n | 10 | n | n | n | n
O=C(COC(=O)C1=COCCO1)Nc1ccccc1Oc1ccccc1 | 10.8 | n | n | n | n | n
Cc1cc(C)cc(OCC(=O)NCC2CCCO2)c1 (stereo not drawn) | n | n | n | n | x | x
CCOC(=O)COc1nc2ccc(Br)cc2c(-c2ccccc2)c1C(C)=O | n | 9.8 | n | n | n | n
C=CCN1C(=O)/C(=C/N(C)C)S/C1=N\S(=O)(=O)c1cccs1 | 12.3 | n | x | x | n | n
O=C(NC(=Nc1nc2ccccc2o1)NC(=O)c1ccccc1)c1ccccc1 | n | n | n | n | x | x
CCOC(=O)C1CCN(C(=O)C(C)(C)NC(=O)Nc2ccc(OC)c(Cl)c2)CC1 | n | n | x | x | x | x
COC(=O)c1ccc(CSc2nnc(C)s2)cc1 | 11 | n | n | n | n | n
O=C(NCCc1nccs1)C1CCC(=O)N(Cc2cccc(C(F)(F)F)c2)C1 (stereo not drawn) | n | 13 | n | n | n | n
CCCn1c(SCC(=O)N2CCCc3ccccc32)nnc1-c1ccccn1 | n | 12 | n | n | n | n
COC(=O)C/C=C/[C@H](C)[C@@H](NC(=O)C(F)(F)F)c1ccccc1Br | n | n | x | x | x | x
Cc1ccc(C(C(=O)NCc2ccco2)N(CCc2ccccc2)C(=O)Cn2nnc3ccccc32)o1 (stereo not drawn) | 11 | n | n | x | n | n
Cc1cc(S(=O)(=O)Nc2ccc(C(=O)N3CCN(C(=O)c4ccco4)CC3)cc2)ccc1F | n | 11.5 | n | n | n | n
CCC(=O)NC(Nc1nc(C)cs1)(C(=O)OC)C(F)(F)F (stereo not drawn) | 11 | n | n | n | n | n
SMILES | PLCb3 inh | PLC-gamma1 inh | Arrestin-AP2 inh | NTR1 agonist | PLCg1 ctr | PLCbeta3 conf
CC(=O)CC[C@@H]1CC[C@]2(CCCN(C(=O)c3ccccc3)C2)O1 | n | n | x | x | x | x
Cc1cc(OCCCn2ccnc2)ccc1[N+](=O)[O-] | n | n | n | n | x | x
COc1cccc(CN2CC(C(=O)NCCc3nccs3)CCC2=O)c1 (stereo not drawn) | n | n | x | x | x | x
Fc1ccc(C2=NOC(c3nnc(-c4ccccc4)o3)C2)cc1 (stereo not drawn) | 12 | n | n | n | n | n
COC(=O)c1cc(-c2ccc3ccccc3c2)c(=O)n2c1CCC2 | n | n | x | x | x | x
Cc1cc(SCCC(=O)O)nc2ccccc12 | n | n | n | n | x | x
CCn1c(SCC(N)=O)nnc1-c1ccc2c(c1)OCO2 | n | n | n | n | x | x
Cc1ccc2nc(-c3ccc(NC(=S)NC(=O)CC(C)C)cc3)sc2c1 | n | n | n | n | x | x
COc1ccc(CNC(=O)c2ccncc2)cc1 | n | n | n | n | x | x
COC(=O)[C@]12C[C@H](CC(=O)NCc3ccc(C)o3)C(=O)N(CCC3=CCCCC3)C1=C[C@H](COCc1ccccc1)O[C@@H]2C | n | n | x | x | x | x
COc1cc(CNc2cccc3c2S(=O)(=O)N([C@H](C)c2ccccc2)C[C@@H](COCc2ccccc2)O3)cc(OC)c1OC | n | n | x | x | x | x
O=C(O[C@H]1CC[C@@]23CCCN2C(=O)CCC[C@H]3C1)N1CCN(c2ccccc2)CC1 | n | n | x | x | x | x
FC(F)(F)c1cc(CO[C@@H]2CCCN[C@@H]2c2ccccc2)cc(C(F)(F)F)c1 | n | 10 | n | n | n | n
CCCCCCN1CCN(C2CN(Cc3cn(Cc4ccc(C)cc4)nn3)S(=O)(=O)C2)CC1 (stereo not drawn) | n | 14.5 | x | x | n | n
COCCCNCCCCOc1ccc(Br)cc1Cl | n | n | n | n | x | x
CCOC(=O)[C@@]12CCCC=C1N(CCc1ccc(Cl)cc1)C(=O)[C@H]2CC(=O)NCc1ccc(C)o1 | n | n | x | x | x | x
CCCC1/C(=N/O)CC(c2ccccc2)NC1c1ccccc1 (stereo not drawn) | n | 10.4 | n | n | n | n
CCN(CC)C(=O)CSc1nnc(-c2cccs2)o1 | n | n | x | x | x | x
CC(C)COC(=O)Nc1ccc(C(=O)O)cc1 | 13 | n | n | n | n | n
C/C(=N\NC(=O)CSc1nnc(C)s1)c1ccc(O)cc1 | n | 9.9 | n | n | n | n
COCCn1c(SCC(=O)OC(C)C)nnc1-c1ccccc1 | n | 12 | n | n | n | n
O=C(c1cc(-c2ccccc2)nn1-c1ccccc1)N1CCN(S(=O)(=O)c2cccc(F)c2)CC1 | n | 9.9 | n | n | n | n
C=CCn1c(SCCN2C(=O)c3ccccc3C2=O)nc2scc(-c3ccc(F)cc3)c2c1=O | n | 13 | n | x | n | n
O=S1(=O)c2ccc(Br)cc2OC[C@H](Cc2ccccc2)N1Cc1cn(Cc2ccc(F)cc2)nn1 | n | n | x | x | x | x
COC(=O)[C@]12C[C@H](CC(=O)N3CCC(c4ccccc4)CC3)C(=O)N(Cc3ccccc3)C1=C[C@H](C(C)(C)C)O[C@@H]2C | n | n | x | x | x | x
SMILES | PLCb3 inh | PLC-gamma1 inh | Arrestin-AP2 inh | NTR1 agonist | PLCg1 ctr | PLCbeta3 conf
O=c1[nH]c(=O)n(Cc2ccco2)c2c1C(C(F)(F)F)(C(F)(F)F)N=C(C1CCCCC1)N2 | n | n | n | n | x | x
CC(C)(C)N(NC(=O)Nc1ccccc1)C(=O)c1ccccc1 | n | 13 | n | n | n | n
COC(=O)C1(C)NC(c2ccc(O)cc2)C2C(=O)N(c3ccccc3)C(=O)C21 (stereo not drawn) | n | n | n | n | x | x
CCC(=O)N(Cc1cc(=O)[nH]c2ccccc12)c1ccccc1OC | n | 12 | n | n | n | n
O=c1c2cnn(-c3ccccc3)c2ncn1Cc1ccccc1 | n | n | n | n | x | x
Cc1ccccc1NC1=NS(=O)(=O)c2ccccc21 | n | n | n | n | x | x
CC(C)(C)NC(=O)NC(=O)COc1ccc(Br)cc1Br | n | 11 | n | n | n | n
O=C1/C(=C/c2cccnc2)Oc2cc(OS(=O)(=O)c3ccc(Cl)cc3)ccc21 | n | n | n | n | x | x

Screening results: PubChem BioAssay, several laboratories
